ChEMBL document CHEMBL1126715, “Synthesis and tissue distribution of (m-[125I]iodobenzyl)trozamicol ([125I]MIBT): potential radioligand for mapping central cholinergic innervation” (J Med Chem, 1993)

Experiments:
[1] = species on record: Rattus norvegicus; test: Tissue distribution in rat brain after 5 minutes (n=3); type: ADME, organism-based; conditions: in vivo
How it was run: (§1)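 Male Wistar rats (200-350 g) under ether anesthesia; radiotracer (3-5 μCi in 0.1 mL 50% aqueous ethanol) given iv. At 5, 30, 60 and 180 min, blood was drawn by cardiac puncture and animals were killed by cardiectomy. Organs were weighed and γ-counted against a 1:100 dilution of the injected dose. Results are given as % injected dose/g tissue; ratios are taken between tissue levels.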

[2] = species on record: Rattus norvegicus; test: Tissue distribution in rat liver after 180 minutes (n=3); type: ADME, organism-based; conditions: in vivo, 3 h
How it was run: (§2)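 Male Wistar rats (200-350 g) under ether, iv [125I]tracer (3-5 μCi in 0.1 mL 50% aqueous EtOH). At 5, 30, 60 or 180 min, blood taken by cardiac puncture and the rat killed by cardiectomy. Organs weighed and γ-counted against 1:100 dilutions of the injected dose; results in % injected dose/g, with range.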

[3] = species on record: Rattus norvegicus; test: Tissue distribution in rat brain after 180 minutes (n=3); type: ADME, organism-based; conditions: in vivo, 3 h; how it was run: as §2
[4] = species on record: Rattus norvegicus; test: Regional kinetics in the rat cerebellum at 120 minutes; type: ADME, organism-based; conditions: in vivo, 2 h
How it was run: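 Male Wistar rats under ether anaesthesia, iv (+)-[125I]tracer (2 μCi in 100 μL 50% aqueous EtOH); killed at 30, 120 or 180 min. Brains partially frozen and dissected into striatum, cerebellum, cortex and remainder, then counted for radioactivity. Results are % injected dose/g, calculated against counted dilutions of the injected dose.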

[5] = species on record: Rattus norvegicus; test: Tissue distribution in rat spleen after 5 minutes (n=3); type: ADME, organism-based; conditions: in vivo; how it was run: as §2
[6] = species on record: Rattus norvegicus; test: Tissue distribution in rat liver after 30 minutes (n=3); type: ADME, organism-based; conditions: in vivo, 0.5 h; how it was run: as §1
[7] = Ratio of tissue distribution between rat heart and blood after 5 min; type: ADME, organism-based; conditions: heart and blood; how it was run: as §1
[8] = species on record: Rattus norvegicus; test: Tissue distribution in rat heart after 30 minutes (n=3); type: ADME, organism-based; conditions: in vivo, 0.5 h; how it was run: as §2
[9] = species on record: Rattus norvegicus; test: Effect of vesamicol on the accumulation in rat liver [2.01 (1.65-3.34)]; type: ADME, organism-based; conditions: in vivo
How it was run: (§3)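 Male Wistar rats (n = 4/group) given iv vehicle (100 μL 50% aqueous EtOH) or dl-vesamicol (1.01 μmol/kg); 15 min later iv radiotracer (2.0 μCi in 100 μL 50% aqueous EtOH); killed 30 min post-tracer. Blood by cardiac puncture, organs weighed and γ-counted vs 1:100 injected-dose dilution; % dose/g tissue (range); tissue/blood ratios.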

[10] = species on record: Rattus norvegicus; test: Regional kinetics in the remainder of rat brain at 30 minutes; type: ADME, organism-based; conditions: in vivo, 0.5 h
How it was run: (§4)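 Male Wistar rats (n = 4 per time point) under ether received (+)-radiotracer iv (2 μCi in 100 μL 50% aqueous EtOH). They were killed at 30, 120 or 180 min. Brains were partially frozen and dissected into striatum, cerebellum, cortex and remainder. Regions were γ-counted against injected-dose dilutions and expressed as % injected dose/g tissue.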

[11] = Ratio of tissue distribution between rat heart and blood after 120 min; type: ADME, organism-based
[12] = species on record: Rattus norvegicus; test: Tissue distribution in rat kidney after 180 minutes (n=3); type: ADME, organism-based; conditions: in vivo, 3 h; how it was run: as §1
[13] = species on record: Rattus norvegicus; test: Effect of 4-aminobenzovesamicol on the regional distribution of compound in the remainder of rat brain (n=4) [0.21 (0.17-0.23)]; type: ADME, organism-based; conditions: in vivo
[14] = species on record: Rattus norvegicus; test: Tissue distribution in rat spleen after 60 minutes (n=3); type: ADME, organism-based; conditions: in vivo, 1 h; how it was run: as §1
[15] = species on record: Rattus norvegicus; test: Regional kinetics in the rat brain caudate-putamen at 30 minutes; type: ADME, organism-based; conditions: in vivo, 0.5 h; how it was run: as §4
[16] = species on record: Rattus norvegicus; test: Tissue distribution in rat brain after 30 minutes (n=3); type: ADME, organism-based; conditions: in vivo, 0.5 h; how it was run: as §1
[17] = species on record: Rattus norvegicus; test: Ratio of effect haloperidol on regional distribution between rat brain caudate and cortex; type: ADME, organism-based; conditions: in vivo
[18] = species on record: Rattus norvegicus; test: Tissue distribution in rat muscle after 30 minutes (n=3); type: ADME, organism-based; conditions: in vivo, 0.5 h; how it was run: as §2
[19] = species on record: Rattus norvegicus; test: Effect of haloperidol on the regional distribution of compound in the remainder of rat brain (n=4) [0.33 (0.28-0.40)]; type: ADME, organism-based; conditions: in vivo
[20] = species on record: Rattus norvegicus; test: Ratio of tissue distribution between rat heart and blood after 60 min; type: ADME, organism-based; conditions: other tissue, 1 h; how it was run: as §1
[21] = species on record: Rattus norvegicus; test: Tissue distribution in rat gonads after 5 minutes (n=3); type: ADME, organism-based, Gonad; conditions: in vivo; how it was run: as §1
[22] = species on record: Rattus norvegicus; test: Ratio of tissue distribution between rat heart and blood after 30 min; type: ADME, organism-based; conditions: other tissue, 0.5 h; how it was run: as §1
[23] = species on record: Rattus norvegicus; test: Tissue distribution in rat lung after 5 minutes (n=3); type: ADME, organism-based; conditions: in vivo; how it was run: as §1
[24] = species on record: Rattus norvegicus; test: Ratio of tissue distribution between rat brain and blood after 30 min; type: ADME, organism-based; conditions: 0.5 h
How it was run: (§5)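 Male Wistar rats (200-350 g) under ether anesthesia, iv radiotracer (3-5 μCi in 0.1 mL 50% aqueous ethanol). At 5, 30, 60, 180 min blood taken by cardiac puncture, animal killed by cardiectomy; organs weighed, γ-counted against 1:100 injected-dose dilution; % injected dose/g tissue; brain/blood ratio.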

[25] = species on record: Rattus norvegicus; test: Effect of vesamicol on the accumulation in rat gonads [0.15 (0.14-0.15)]; type: ADME, organism-based; conditions: in vivo; how it was run: as §3
[26] = species on record: Rattus norvegicus; test: Tissue distribution in rat heart after 5 minutes (n=3); type: ADME, organism-based; conditions: in vivo; how it was run: as §1
[27] = species on record: Rattus norvegicus; test: Effect of vesamicol on the accumulation in rat muscle [0.16 (0.15-0.20)]; type: ADME, organism-based, Muscle tissue; conditions: in vivo
How it was run: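 Male Wistar rats. Pretreatment at t = 0 was iv vehicle (50% aqueous EtOH) or iv dl-vesamicol (1.01 μmol/kg). At 15 min, iv [125I]tracer (2.0 μCi in 100 μL 50% aqueous EtOH) was given; rats were killed 30 min later. Tissues were weighed and γ-counted, and values expressed as % injected dose/g; n = 4 per group.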

[28] = species on record: Rattus norvegicus; test: Ratio of regional kinetics between rat brain caudate and cortex at 180 minutes; type: ADME, organism-based; conditions: in vivo, 3 h
How it was run: (§6)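 Male Wistar rats (n = 4/group) under ether anesthesia, iv (+)-[125I]MIBT (2 μCi in 100 μL 50% aqueous EtOH); killed at 30, 120, 180 min. Brains partially frozen, dissected into striatum, cerebellum, cortex and remainder; radioactivity counted, % dose/g vs injected-dose dilutions; caudate/cortex and caudate/cerebellum ratios.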

[29] = species on record: Rattus norvegicus; test: Tissue distribution in rat heart after 180 minutes (n=3); type: ADME, organism-based; conditions: in vivo, 3 h; how it was run: as §1
[30] = species on record: Rattus norvegicus; test: Tissue distribution in rat blood after 30 minutes (n=3); type: ADME, organism-based; conditions: in vivo, 0.5 h; how it was run: as §1
[31] = species on record: Rattus norvegicus; test: Ratio of regional kinetics between rat brain caudate and cortex at 120 minutes; type: ADME, organism-based; conditions: in vivo, 2 h; how it was run: as §6
[32] = species on record: Rattus norvegicus; test: Tissue distribution in rat blood after 180 minutes (n=3); type: ADME, organism-based; conditions: in vivo, 3 h; how it was run: as §1
[33] = species on record: Rattus norvegicus; test: Tissue distribution in rat gonads after 60 minutes (n=3); type: ADME, organism-based, Gonad; conditions: in vivo, 1 h; how it was run: as §2
[34] = species on record: Rattus norvegicus; test: Effect of vesamicol on the accumulation in rat blood [0.05 (0.04-0.06)]; type: ADME, organism-based; conditions: in vivo; how it was run: as §3
[35] = species on record: Rattus norvegicus; test: Regional kinetics in the rat brain caudate-putamen at 180 minutes; type: ADME, organism-based; conditions: in vivo, 3 h; how it was run: as §4
[36] = species on record: Rattus norvegicus; test: Tissue distribution in rat thyroid after 180 minutes (n=3); type: ADME, organism-based, Thyroid gland; conditions: in vivo, 3 h; how it was run: as §1
[37] = species on record: Rattus norvegicus; test: Effect of 4-aminobenzovesamicol on the regional distribution of compound in the rat cerebellum (n=4) [0.12 (0.10-0.13)]; type: ADME, organism-based; conditions: in vivo
[38] = species on record: Rattus norvegicus; test: Effect of vesamicol on the accumulation in rat brain [0.51 (0.45-0.66)]; type: ADME, organism-based; conditions: in vivo; how it was run: as §3
[39] = species on record: Rattus norvegicus; test: Ratio of regional kinetics between rat brain caudate and cerebellum at 30 minutes; type: ADME, organism-based; conditions: in vivo, 0.5 h; how it was run: as §6
[40] = Ratio of tissue distribution between rat brain and blood after 5 min; type: ADME, organism-based; conditions: brain and blood; how it was run: as §5
[41] = species on record: Rattus norvegicus; test: Ratio of effect 4-aminobenzovesamicol on regional distribution between rat brain caudate and cortex; type: ADME, organism-based; conditions: in vivo
[42] = species on record: Rattus norvegicus; test: Tissue distribution in rat spleen after 180 minutes (n=3); type: ADME, organism-based; conditions: in vivo, 3 h; how it was run: as §1
[43] = species on record: Rattus norvegicus; test: Tissue distribution in rat kidney after 60 minutes (n=3); type: ADME, organism-based; conditions: in vivo, 1 h; how it was run: as §1
[44] = species on record: Rattus norvegicus; test: Tissue distribution in rat liver after 5 minutes (n=3); type: ADME, organism-based; conditions: in vivo; how it was run: as §2
[45] = species on record: Rattus norvegicus; test: Tissue distribution in rat lung after 180 minutes (n=3); type: ADME, organism-based; conditions: in vivo, 3 h; how it was run: as §2

Which Dose/g [1] does the source give for `O[C@@H]1CCN(Cc2cccc([125I])c2)C[C@H]1N1CCC(c2ccccc2)CC1` (stereo in doubt; (+)) here?
The Dose/g was 0.57%.

And the Dose/g [2]?
The Dose/g was 1.18%.

And the Dose/g [3]?
The Dose/g was 0.15%.

What about the Dose/g [4] of the same molecule?
Its Dose/g is 0.28%.

What about the Dose/g [5] of the same molecule?
Its Dose/g is 0.76%.

And the Dose/g [6]?
The Dose/g was 2.18%.

What about the Kp at 5 min [7] of the same molecule?
Its Kp at 5 min is 4.68.

And the Dose/g [8]?
The Dose/g was 0.26%.

What about the Dose/g [9] of the same molecule?
Its Dose/g is 1.93%.

What about the Dose/g [10] of the same molecule?
Its Dose/g is 0.59%.

What about the Kp at 2 h [11] of the same molecule?
Its Kp at 2 h is 1.6.

And the Dose/g [12]?
The Dose/g was 0.5%.

What about the Dose/g [13] of the same molecule?
The Dose/g was 0.15%.

What about the Dose/g [14] of the same molecule?
Its Dose/g is 0.86%.

And the Dose/g [15]?
Its Dose/g is 0.64%.

What about the Dose/g [16] of the same molecule?
The Dose/g was 0.36%.

And the Ratio [17]?
Its Ratio is 4.82.

And the Dose/g [18]?
The Dose/g was 0.16%.

What about the Dose/g [19] of the same molecule?
Its Dose/g is 0.17%.

And the Ratio [20]?
The Ratio was 1.7.

And the Dose/g [21]?
The Dose/g was 0.13%.

What about the Ratio [22] of the same molecule?
Its Ratio is 2.33.

And the Dose/g [23]?
The Dose/g was 3.67%.

What about the Ratio [24] of the same molecule?
Its Ratio is 3.18.

What about the Dose/g [25] of the same molecule?
Its Dose/g is 0.15%.

And the Dose/g [26]?
The Dose/g was 1.14%.

And the Dose/g [27]?
The Dose/g was 0.13%.

What about the Ratio [28] of the same molecule?
Its Ratio is 1.93.

What about the Dose/g [29] of the same molecule?
The Dose/g was 0.1%.

What about the Dose/g [30] of the same molecule?
Its Dose/g is 0.12%.

And the Ratio [31]?
The Ratio was 1.68.

And the Dose/g [32]?
Its Dose/g is 0.07%.

What about the Dose/g [33] of the same molecule?
Its Dose/g is 0.17%.

What about the Dose/g [34] of the same molecule?
The Dose/g was 0.05%.

What about the Dose/g [35] of the same molecule?
The Dose/g was 0.49%.

And the Dose/g [36]?
Its Dose/g is 13.13%.

And the Dose/g [37]?
The Dose/g was 0.11%.

And the Dose/g [38]?
The Dose/g was 0.3%.

What about the Ratio [39] of the same molecule?
Its Ratio is 1.2.

What about the Kp at 5 min [40] of the same molecule?
Its Kp at 5 min is 2.33.

What about the Ratio [41] of the same molecule?
Its Ratio is 1.57.

What about the Dose/g [42] of the same molecule?
Its Dose/g is 0.44%.

What about the Dose/g [43] of the same molecule?
The Dose/g was 0.87%.

And the Dose/g [44]?
Its Dose/g is 1.6%.

And the Dose/g [45]?
The Dose/g was 0.39%.
